Experimental data published in ChEMBL document CHEMBL3877308, “Design, synthesis and in vitro biological evaluation of oligopeptides targeting E. coli type I signal peptidase (LepB)” (Bioorg Med Chem, 2017).
In brackets after ≈: the same amount, converted by molar mass.

How the values were obtained:
[1] = target: Signal peptidase I (Escherichia coli K-12) (UniProt P00803); experiment: Inhibition of full length Escherichia coli His6-tagged LepB expressed in Escherichia coli C43(DE3) at 100 uM using dabcyl-VEVGGTATAGAFSRPGLE-(EDANS) as substrate preincubated for 10 mins followed by substrate addition measured for 2 hrs by FRET assay relative to control
Sequence of Signal peptidase I (Escherichia coli K-12) (P00803 whole entry): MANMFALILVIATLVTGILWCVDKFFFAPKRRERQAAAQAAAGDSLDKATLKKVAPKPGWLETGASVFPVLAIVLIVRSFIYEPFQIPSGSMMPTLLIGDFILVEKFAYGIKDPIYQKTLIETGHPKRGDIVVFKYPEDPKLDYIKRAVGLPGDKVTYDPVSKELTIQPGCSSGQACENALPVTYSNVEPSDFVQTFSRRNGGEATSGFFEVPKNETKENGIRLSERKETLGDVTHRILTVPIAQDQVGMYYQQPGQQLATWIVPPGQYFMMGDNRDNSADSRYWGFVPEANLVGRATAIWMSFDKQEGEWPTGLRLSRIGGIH
Summary of the method: (§1)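 Enzyme came from the membrane fraction, extracted with 1% reduced Triton X-100 and purified by metal-chelation chromatography in 0.5% detergent. FRET pair was dabcyl acceptor and EDANS donor. EcLepB (final about 50 nM) was pre-incubated with compound 10 min at 22 °C. Reaction was then run with 8 µM substrate, following the linear fluorescence increase at 22 °C for 2 h.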

Signal peptidase I = Signal peptidase I (Escherichia coli K-12, UniProt P00803); experiment: Inhibition of full length Escherichia coli His6-tagged LepB expressed in Escherichia coli C43(DE3) using dabcyl-VEVGGTATAGAFSRPGLE-(EDANS) as substrate preincubated for 10 mins followed by substrate addition measured for 2 hrs by FRET assay
Sequence of Signal peptidase I (P00803 whole entry): as above
Summary of the method: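 Enzyme extracted from the membrane fraction with 1% reduced Triton X-100 and purified by metal-chelation chromatography in 0.5% detergent. Enzyme (final ~50 nM) was pre-incubated with compound for 10 min at 22 °C. The linear rise in EDANS donor fluorescence (dabcyl acceptor) was then followed at 22 °C for 2 h. IC50 came from non-linear regression of sigmoidal rate-versus-concentration curves.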

[2] = target: Signal peptidase I (Escherichia coli K-12) (UniProt P00803); experiment: Inhibition of full length Escherichia coli His6-tagged LepB expressed in Escherichia coli C43(DE3) assessed as residual activity at 2.5 uM using dabcyl-VEVGGTATAGAFSRPGLE-(EDANS) as substrate preincubated for 10 mins followed by substrate addition measured for 2 hrs by FRET assay relative to control; summary of the method: as §1
[3] = target: Signal peptidase I (Escherichia coli K-12) (UniProt P00803); experiment: Inhibition of full length Escherichia coli His6-tagged LepB expressed in Escherichia coli C43(DE3) assessed as residual activity at 5 uM using dabcyl-VEVGGTATAGAFSRPGLE-(EDANS) as substrate preincubated for 10 mins followed by substrate addition measured for 2 hrs by FRET assay relative to control; summary of the method: as §1
[4] = target: Signal peptidase I (Escherichia coli K-12) (UniProt P00803); experiment: (§2) Inhibition of full length Escherichia coli His6-tagged LepB expressed in Escherichia coli C43(DE3) assessed as residual activity at 10 uM using dabcyl-VEVGGTATAGAFSRPGLE-(EDANS) as substrate preincubated for 10 mins followed by substrate addition measured for 2 hrs by FRET assay relative to control; summary of the method: as §1
[5] = target: Signal peptidase I (Escherichia coli K-12) (UniProt P00803); experiment: as §2, with “at 1.25” for “at 10”; summary of the method: as §1
[6] = target: Signal peptidase I (Escherichia coli K-12) (UniProt P00803); experiment: as §2, with “at 0.625” for “at 10”; summary of the method: as §1
[7] = target: Signal peptidase I (Escherichia coli K-12) (UniProt P00803); experiment: as §2, with “at 0.313” for “at 10”; summary of the method: as §1
[8] = target: Signal peptidase I (Escherichia coli K-12) (UniProt P00803); experiment: as §2, with “at 0.156” for “at 10”; summary of the method: as §1
[9] = target: Signal peptidase I (Escherichia coli K-12) (UniProt P00803); experiment: as §2, with “at 0.078” for “at 10”; summary of the method: as §1
[10] = target: Signal peptidase I (Escherichia coli K-12) (UniProt P00803); experiment: as §2, with “at 0.039” for “at 10”; summary of the method: as §1
[11] = target: Signal peptidase I (Escherichia coli K-12) (UniProt P00803); experiment: as §2, with “at 0.02” for “at 10”; summary of the method: as §1
[12] = target: Signal peptidase I (Escherichia coli K-12) (UniProt P00803); experiment: as §2, with “at 0.01” for “at 10”; summary of the method: as §1
Escherichia coli [13] = experiment: Antibacterial activity against wild type Escherichia coli ATCC 25922 after 16 to 20 hrs by broth microdilution assay; type: functional
Summary of the method: (§3)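 MIC by broth microdilution in cation-adjusted Mueller-Hinton II medium, following EUCAST and CLSI guidelines; panel of Gram-negative strains plus S. aureus ATCC 29213.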

Escherichia coli [14] = experiment: Antibacterial activity against Escherichia coli CH3130 harboring tolC deletion mutant after 16 to 20 hrs by broth microdilution assay; type: functional
Summary of the method: (§4)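 Broth microdilution MIC in cation-adjusted Mueller-Hinton II medium, following EUCAST and CLSI guidelines; tested on a panel of Gram-negative strains plus S. aureus ATCC 29213 (wild-type).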

Escherichia coli [15] = experiment: Antibacterial activity against Escherichia coli D22 harboring lpxC mutant after 16 to 20 hrs by broth microdilution assay; type: functional; summary of the method: as §4
Pseudomonas aeruginosa [16] = experiment: Antibacterial activity against wild type Pseudomonas aeruginosa PAO1 after 16 to 20 hrs by broth microdilution assay; type: functional; summary of the method: as §3
Pseudomonas aeruginosa [17] = experiment: Antibacterial activity against wild type Pseudomonas aeruginosa PAO750 harboring efflux defective mutant after 16 to 20 hrs by broth microdilution assay; type: functional; summary of the method: as §4
Klebsiella pneumoniae = experiment: Antibacterial activity against wild type Klebsiella pneumoniae […] after 16 to 20 hrs by broth microdilution assay; type: functional; summary of the method: as §3
Staphylococcus aureus = experiment: Antibacterial activity against wild type Staphylococcus aureus ATCC 29213 after 16 to 20 hrs by broth microdilution assay; type: functional; summary of the method: as §3
Acinetobacter baumannii = experiment: Antibacterial activity against wild type Acinetobacter baumannii ATCC 19606 after 16 to 20 hrs by broth microdilution assay; type: functional; summary of the method: as §3
[18] = Cytotoxicity against human HepG2 cells assessed as reduction in cell viability after 72 hrs by fluorescein diacetate dye based fluorometric microculture assay; type: toxicity
Summary of the method: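 FMCA on HepG2 cells read at 72 h. Survival index (%) is fluorescence in test wells as percent of control cultures, with blank values subtracted. IC50 was obtained by non-linear regression of log concentration-effect curves.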

[19] = Hemolytic activity against human RBC at 100 uM after 45 mins by spectrophotometric method relative to control; type: ADME, cell-based, Erythrocyte; settings: red blood cells (RBC), read-out: Activity
Summary of the method: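 Hemolysis was tested using red blood cells from heparinized human blood.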

For `CC(=O)N1CCC[C@H]1C(=O)N[C@H](C(=O)N[C@@H](C)C(=O)N[C@@H](CC(N)=O)C(=O)N[C@@H](C)C(=O)C(=O)NCc1cccc2ccccc12)[C@H](C)O`, the inhibition [1] was 32.3%.

In the case of `CCCCCCCCCC(=O)N1CCC[C@H]1C(=O)N[C@H](C(=O)N[C@@H](C)C(=O)N[C@@H](CC(N)=O)C(=O)N[C@@H](C)C(=O)C(=O)NCc1cccc2ccccc12)[C@H](C)O`, the inhibition [1] is reported as 14.4%.

In the case of `CC(=O)N[C@@H](C)C(=O)C(=O)NCc1cccc2ccccc12`, the inhibition [1] is reported as 31%.

In the case of `CCCCCCc1ccc(-c2ccc(C(=O)N3CCC[C@H]3C(=O)N[C@H](C(=O)N[C@@H](C)C(=O)N[C@@H](CC(N)=O)C(=O)N[C@@H](C)B(O)O)[C@H](C)O)cc2)cc1`, the IC50 (Signal peptidase I) is reported as 0.23 µM, the Activity [2] is reported as 7.49% and the Activity [3] is reported as 4.71%. The inhibition [1] was over 50%, the Activity [4] was 7.23% and the Activity [5] was 16.8%. The Activity [6] was 33.5%, the Activity [7] was 38.4% and the Activity [8] was 62.6%. For the same compound, the Activity [9] was 95.5%, the Activity [10] was 97% and the Activity [11] was 97.9%. For the same compound, the Activity [12] was 97.1%, the MIC (Escherichia coli [13]) was over 64 µg/mL and the MIC (Escherichia coli [14]) was over 64 µg/mL. The MIC (Escherichia coli [15]) was over 64 µg/mL, the MIC (Pseudomonas aeruginosa [16]) was over 64 µg/mL and the MIC (Pseudomonas aeruginosa [17]) was over 64 µg/mL. The MIC (Klebsiella pneumoniae) was over 64 µg/mL, the MIC (Staphylococcus aureus) was 4 µg/mL (≈ 5.43 µM) and the MIC (Acinetobacter baumannii) was over 64 µg/mL. The IC50 at 72 h [18] was over 64 µM and the hemolysis at 0.75 h, 100 µM [19] was 1.1%.

In the case of `CNC(=O)[C@@H]1CCCN1C(=O)[C@H](C)NC(=O)[C@H](CC(N)=O)NC(=O)[C@H](C)NC(=O)[C@@H](NC(=O)[C@@H]1CCCN1C(C)=O)[C@H](C)O`, the inhibition [1] is reported as 35.8%.

In the case of `CCCCCCCCCC(=O)N1CCC[C@H]1C(=O)N[C@H](C(=O)N[C@@H](C)C(=O)N[C@@H](CC(N)=O)C(=O)N[C@@H](C)C(=O)O)[C@H](C)O`, the inhibition [1] is reported as 38%.

Work on `CC(=O)N[C@@H](C)B1O[C@@H]2C[C@@H]3C[C@@H](C3(C)C)[C@]2(C)O1` yielded an inhibition [1] of 18%.

`CCCCCCCCCC(=O)N1CCC[C@H]1C(=O)N[C@H](C(=O)N[C@@H](C)C(=O)N[C@@H](CC(N)=O)C(=O)N[C@@H](C)C(=O)C(=O)NC(C)(C)C)[C@H](C)O` showed an inhibition [1] of 31.5%.
